VIM-2 inh: inhibitors of Pseudomonas aeruginosa VIM-2 metallo-beta-lactamase | purified VIM-2, nitrocefin hydrolysis, epi-absorbance fluorescence | inhibition, % at 5.6 µM | 0.89% of 290,000 active | AID 1527;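 active means inhibition above the mean of all tested compounds plus 3 SD, cutoff set per screening run, cut at about 7.5% in these data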;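 further: red hydrolysis product quenches plate fluorescence so inhibitors raise well fluorescence; 0% = enzyme with DMSO and 100% = DMSO without enzyme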
Mdm2 MdmX PPI: disrupts the human Mdm2-MdmX interaction; SaOS-2 split-luciferase Mdm2/MdmX complementation, luminescence; O15151+Q00987; inhibition, % at 8 µM; 3% of 330,000 active;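 active means inhibition of at least 50% at 8 µM in the primary screen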
697 NFkB inh: lowers PMA/ionomycin-induced NF-kB signal in 697 B cells; 0.33% of 330,000 active; 697 B-cell NF-kB luciferase reporter, 16 h; inhibition, % at 4 µM; in the data active means inhibition above about 35%
aSyn UTR inh: 5' untranslated region of α-synuclein, MLPCN primary screen. 0.82% of 300,000 active. alpha-synuclein 5'UTR reporter, inhibitor activity. inhibition, % (tested at 7.5 µM); in the data active means inhibition above about 60%;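 further: H4 neuroglioblastoma cells stably carrying SNCA 5'UTR luciferase fusion; 0% = DMSO wells and 100% = positive control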
IMP-1 inh: inhibitors of Pseudomonas aeruginosa IMP-1 metallo-beta-lactamase; inhibition, % at 5.6 µM; AID 1556; purified IMP-1, nitrocefin hydrolysis, epi-absorbance fluorescence; 0.45% of 290,000 active;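 active means inhibition above the mean plus 3 SD of all compounds in the same screening run, cut at about 4.5% in these data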;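 further: 0% = IMP-1 with DMSO and 100% = DMSO wells lacking enzyme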
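assay system = purified recombinant IMP-1 metallo-beta-lactamase enzyme | schedule = 15 min preincubation plus 25 min reaction at 25 °C | signal = Epi-absorbance fluorescence, 480 nm excitation, 530 nm emission | read-out basis = percent inhibition from optical density relative to buffer-blank wells | controls = IMP-1 with DMSO as 0%, enzyme-free DMSO as 100%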
Jurkat NFkB inh: lowers PMA/ionomycin-induced NF-kB signal in Jurkat cells; PMA/ionomycin-induced NF-kB luciferase reporter, luminescence; inhibition, % at 4 µM; 0.53% of 330,000 active; in the data active means inhibition above about 50%
Mdm2-MdmX conf: confirmation of human Mdm2/MdmX interaction inhibitors; shares compounds with Mdm2 MdmX PPI; Mdm2-MdmX binding, luminescent assay; inhibition, % at 8 µM; 55% of 10,000 active; AID 489028; in the data active means inhibition above about 40%
FLuc counter: inhibits full-length luciferase, flagging false Mdm2/MdmX hits. shares compounds with Mdm2 MdmX PPI. SaOS-2 full-length luciferase counterscreen, luminescence. inhibition, % at 8 µM. 77% of 6,200 active. AID 504607;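 active means mean inhibition at 8 µM reaching about 37%, which flags the compound as non-specific, limit read from the data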;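 further: p53-null SaOS-2 cells with luciferase driven by a doxycycline-inducible promoter; compound on cells about two nights before reading with doxycycline added after day one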
The depositor's hits bear a star; . = no result given. Rows were chosen to be rich in hits. Some 4.7% of all compounds tested hit in one or more screens of this group.

SMILES	VIM-2 inh	Mdm2 MdmX PPI	697 NFkB inh	aSyn UTR inh	IMP-1 inh	Jurkat NFkB inh	Mdm2-MdmX conf	others
CCOC(=O)/C=C/C(=O)NNC(=O)c1ccccc1Cl	-2	2	9	0	-4	24	.
COc1cc([C@H]2Oc3c(OC)cc(CCCO[C@@H]4O[C@H](CO)[C@@H](O)[C@H](O)[C@H]4O)cc3[C@@H]2CO)ccc1O	.	13	-1	.	.	9	.
C=C(C(=O)c1ccccc1)C(C)CC(=O)c1ccccc1 (configuration not stated)	0	64*	-10	-32	-4	13	61*	FLuc counter=32
O=[N+]([O-])c1cc(Cl)c2cccnc2c1O	-3	46	8	1	-6	-2	.
CC(Oc1ccc2c3c(c(=O)oc2c1)CCCC3)C(=O)NCCN1CCOCC1 (configuration not stated)	7	16	-4	-3	-1	21	.
C=CC(=O)N1c2ccccc2Sc2ccc(NC(=O)OCC)cc21	-3	87*	-4	23	-4	-4	41*	FLuc counter=35
Cc1ccc(NC(=O)Cn2nnc(C(=O)NCCc3ccccc3)c2N)cc1Cl	-7	53*	-16	2	0	-5	47*	FLuc counter=29
CCCN(CCC)CCNC(=O)C1(O)c2ccccc2NC(=O)N1c1cccc(OC)c1 (configuration not stated)	-2	10	4	-4	-2	9	.
CC(=O)Nc1ccc(Nc2cc(C(C)C)nc3c(-c4ccccc4)c(C)nn23)cc1	-3	55*	-29	39	-5	4	43*	FLuc counter=54*
O=C(c1[nH]ncc1-c1cccc(Br)c1)C1CO1 (configuration not stated)	-4	51*	-45	-7	-2	14	44*	FLuc counter=51*
O=C(CSc1ccc2nnc(CCNC(=O)c3ccc(F)cc3)n2n1)NCC1CCCO1 (configuration not stated)	-1	15	8	1	-2	15	.
COc1cc(-c2cc(C(=O)Nc3ccncc3)c3ccccc3n2)cc(OC)c1OC	.	18	24	.	.	-9	.
O=C(CNc1ccc(F)cc1Cl)Nc1cccc(S(=O)(=O)N2CCCCC2)c1	.	6	-22	.	.	-3	.
O=c1c2cc(N3CCOCC3)ccc2[nH]c(=S)n1CCCN1CCN(c2ccccc2F)CC1	-1	58*	-7	.	-1	-19	32
CC1=C(C#N)C2C(/C1=N/O)C2(C)C (configuration not stated)	-2	1	-26	24	-3	0	.
Cc1ccc(NC(=S)NC(=O)c2ccc(F)cc2)cc1S(=O)(=O)Nc1cccc(Cl)c1	-4	67*	-45	81*	-3	25	54*	FLuc counter=108*
COc1cc(CNCCO)cc(Br)c1OCc1ccccc1Cl	2	57*	8	-21	-2	12	14
COc1cc(NC(=O)c2c(F)c(F)c(F)c(F)c2F)c(OC)cc1Cl	-2	78*	23	-27	0	-3	47*	FLuc counter=53*
Cc1cc(S(=O)(=O)N2CCN(CC(=O)NCCc3cccs3)CC2)ccc1Br	.	17	2	.	.	2	.
COc1ccc(N(C)C(=O)c2cc3c(s2)-c2ccc(Cl)cc2S(=O)(=O)C3)c(OC)c1	0	56*	-18	12	-1	9	19
O=C(CC1C(=O)NCCN1Cc1ccccc1C(F)(F)F)NCCN1CCCCC1=O (configuration not stated)	-1	3	-3	2	-1	3	.
CCOc1cccc(/C=N/NC(=O)c2cc(-c3cccn3C)n[nH]2)c1O	-6	63*	-4	46	0	0	62*	FLuc counter=52*
O=C(COc1ccc(Br)cc1Cl)NC(=O)Nc1ccc2c(c1)OCCO2	1	53*	-8	-72	0	-29	5
COc1ccc(N2CCN(c3ncnc4c3[nH]c3ccccc34)CC2)cc1	0	16	11	1	-1	30	.
O=C1C2C3C=CC(C3)C2C(=O)N1c1cccc2cccnc12 (configuration not stated)	-2	38	22	.	-2	-10	.
SMILES	VIM-2 inh	Mdm2 MdmX PPI	697 NFkB inh	aSyn UTR inh	IMP-1 inh	Jurkat NFkB inh	Mdm2-MdmX conf	others
COc1ccc(CN2C(=NC(=O)c3ccccc3)SC3CS(=O)(=O)CC32)cc1 (configuration not stated)	-1	50*	-6	9	2	-14	5
COc1ccc(S(=O)(=O)NCC2CCCN(Cc3ccc(OC)cc3F)C2)cc1 (configuration not stated)	-1	4	-8	-90	-4	-3	.
Oc1ccccc1-c1nc(NCc2cccnc2)c2ccccc2n1	0	70*	-6	11	-3	6	49*	FLuc counter=78*
CCc1noc(C)c1C(=O)OCC(=O)NCc1ccccc1OC	.	-1	5	.	.	-5	.
CC(C)=CCC/C(C)=C/CNC(=O)C[C@H]1C[C@H](C(=O)N2CCOCC2)[C@@]2(CCC3CCCC3)c3[nH]c4cc(CCC(=O)N(C)C)ccc4c3CCN2C1=O	.	77*	18	.	.	.	21
Cc1nc(NC(=O)c2ccc(-c3cc4ccccc4oc3=O)cc2)ccc1Br	2	76*	-18	-7	0	-13	29	FLuc counter=77*
COc1cc(NC(=O)c2cc(-c3ccccc3)nc3c2cnn3C(C)C)cc(OC)c1OC	.	63*	15	.	.	-11	28
CCOc1cc(CN2CCCC(CNC(=O)c3ccc(F)cc3)C2)ccc1OC (configuration not stated)	-2	21	-4	4	-3	7	.
CCCCCCc1cc2cc(C(=O)Nc3ccc(OC)cc3)c(=O)oc2cc1O	-3	100*	-60	10	-2	24	34
CC1CN(C(=O)c2ccccc2)c2ccccc2NC1=O (configuration not stated)	-1	2	1	6	-3	4	.
Cc1ccc(NC(=O)COC(=O)C2=NN(c3ccccc3)C(=O)CC2)c(Br)c1	.	-16	0	.	.	23	.
CCOc1ccccc1NC(=S)N1CCCCCC1	1	22	-10	11	-1	1	.
O=C(CN1C(=O)c2ccccc2S1(=O)=O)c1ccc(F)cc1	-1	83*	32	92*	-3	6	68*	FLuc counter=81*
Cc1cc(/C=C2\SC(=Nc3ccc(F)cc3)NC2=O)c(C)n1-c1ccc(S(N)(=O)=O)cc1	-3	61*	-18	18	-2	19	47*	FLuc counter=59*
Cc1ccc2cc(C#N)c(SCc3nnc(-c4ccccc4[N+](=O)[O-])o3)nc2c1	-4	87*	-10	16	-2	-11	79*	FLuc counter=72*
CC1Oc2ccccc2N(CC(=O)c2ccccc2)C1=O (configuration not stated)	0	-15	-9	-31	-2	-19	.
Cc1onc(-c2ccccc2)c1C(=O)Nc1sc2c(c1C#N)CCC(C)C2 (configuration not stated)	-2	59*	-4	-13	-2	9	55*	FLuc counter=56*
COc1ccc(CCNC(=O)c2cc3c(=O)n4cccc(C)c4nc3n(Cc3ccco3)c2=N)cc1OC	5	100*	-124	2	-5	38	96*	FLuc counter=3
